Here are results for eleven molecules from ChEMBL document CHEMBL4229335 (Eur J Med Chem, 2018).

For one series, the system named is Bel7402/5-FU. The series can be described thus: Antiproliferative activity against human Bel7402/5-FU cells after 72 hrs by MTT assay. The class given is functional, cell-based. The method in brief: (§1)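 MTT assay with 72 h exposure to graded concentrations in triplicate. MTT solution then DMSO were added, followed by 10 min at room temperature, with absorbance read at 490 nm. IC50 is reported as the mean of three independent experiments. 5-FU served as positive control.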

The subject of the next series is PC-3. Nature of the series: Antiproliferative activity against human PC3 cells after 72 hrs by MTT assay. The conditions noted are these: PC-3, 72 h. The class given is functional, cell-based. The method in brief: as §1
The next series concerns L02. Nature of the series: Antiproliferative activity against human LO2 cells after 72 hrs by MTT assay. The conditions noted are these: L02, 72 h. The class given is cell-based. The essentials:
as §1

The nature of series [1]: Selectivity index, ratio of IC50 for human LO2 cells to IC50 for human Bel7402 cells. The class given is toxicity. The note with it: LO2 cells versus Bel7402 cells, read-out: Ratio IC50. The essentials:
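SI was calculated as IC50 in L-02 normal liver cells divided by IC50 in Bel-7402 cells, both from the 72 h MTT assay.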

For the next series, the system named is HL-60. Nature of the series: Antiproliferative activity against human HL60 cells after 72 hrs by MTT assay. The class given is functional, cell-based. The note with it: HL-60, 72 h. The method in brief:
as §1

Another series concerns Bel-7402. The series can be described thus: Antiproliferative activity against human Bel7402 cells after 72 hrs by MTT assay. The class given is functional, cell-based. The conditions noted are these: Bel-7402, 72 h. The essentials: as §1

Structures are written as SMILES. Some results are limits rather than exact numbers.

`C=C1C(=O)[C@@]23C(=O)O[C@H]4CCC(C)(C)[C@H]5[C@H](O)OC[C@@]45[C@@H]2CC[C@@H]1[C@H]3O`: the IC50 with Bel7402/5-FU turned out to be 44.3 µM; with PC-3, 30.6 µM; with L02 it was 27.1 µM; in the series on HL-60, 28.1 µM; in the series with Bel-7402, 32.1 µM. In addition, the selectivity ratio in series [1] was found to be 0.8.

In the case of `C=C1C(=O)[C@@]23C(=O)O[C@H]4CCC(C)(C)[C@H]5C(=O)OC[C@@]45[C@@H]2CC[C@@H]1[C@H]3O`, the IC50 was 19.6 µM with Bel7402/5-FU, 22.6 µM in the series on PC-3, 25.5 µM with L02 and 20.6 µM in the series on HL-60. Further, in series [1], the selectivity ratio was determined as 1.6.

Consider `C=C1C(=O)[C@@]23C(=O)O[C@H]4CCC(C)(C)[C@H]5C(=O)OC[C@@]45[C@@H]2CC[C@@H]1[C@H]3OC(=O)c1ccc(N(CCCl)CCCl)cc1`, for which the IC50 in the series with Bel7402/5-FU worked out at 2.9 µM; with PC-3 it was 7.03 µM; with L02, 62.8 µM; in the series with HL-60, 5.57 µM; in the series with Bel-7402, 1.6 µM. Besides, the selectivity ratio in series [1] turned out to be 39.3.

For `COC(=O)[C@H](Cc1ccc(N(CCCl)CCCl)cc1)NC(=O)CCC(=O)O`, the IC50 in the series on Bel7402/5-FU was above 100 µM; with PC-3, 57.3 µM; with L02 it was 68.6 µM; in the series on HL-60 it was 12.4 µM; in the series on Bel-7402, 46.5 µM. In addition, the selectivity ratio in series [1] was 1.5.

In the case of `C=C1C(=O)[C@@]23C(=O)O[C@H]4CCC(C)(C)[C@H]5[C@H](O)OC[C@@]45[C@@H]2CC[C@@H]1[C@H]3OC(=O)CCCc1ccc(N(CCCl)CCCl)cc1`, the IC50 in the series with Bel7402/5-FU amounted to 8.49 µM; in the series on PC-3, 7.32 µM; with L02, 69.9 µM; in the series on HL-60 it was 6.35 µM; in the series on Bel-7402, 2.08 µM. Also, in series [1], the selectivity ratio came to 33.6.

`C=C1C(=O)[C@@]23C(=O)O[C@H]4CCC(C)(C)[C@H]5C(=O)OC[C@@]45[C@@H]2CC[C@@H]1[C@H]3OC(=O)CCC(=O)N[C@@H](Cc1ccc(N(CCCl)CCCl)cc1)C(=O)OC`: the IC50 in the series with Bel7402/5-FU is 12.8 µM; in the series on PC-3, above 100 µM; in the series on L02, above 100 µM; in the series with HL-60, 18.5 µM; in the series on Bel-7402, 6.5 µM.

Turning to `C=C1C(=O)[C@@]23C(=O)O[C@H]4CCC(C)(C)[C@H]5[C@H](OC(=O)CCC(=O)N[C@@H](Cc6ccc(N(CCCl)CCCl)cc6)C(=O)OC)OC[C@@]45[C@@H]2CC[C@@H]1[C@H]3OC(=O)CCC(=O)N[C@@H](Cc1ccc(N(CCCl)CCCl)cc1)C(=O)OC`, the 50% inhibitory concentration (IC50) in the series on Bel7402/5-FU is 7.93 µM; in the series with PC-3 it was above 100 µM; in the series on L02 it was above 100 µM; in the series with HL-60, 17.6 µM; in the series on Bel-7402, 5.73 µM.

In the case of `C=C1C(=O)[C@]23[C@H](O)[C@H]1CC[C@H]2[C@@]12CO[C@]3(O)[C@@H](O)[C@@H]1C(C)(C)CC[C@@H]2O` [ORIDONIN], the IC50 in the series with Bel7402/5-FU is 10.5 µM; in the series with PC-3 it was 11 µM; in the series on L02, 18.9 µM; in the series with HL-60, 14.3 µM; in the series on Bel-7402 it was 7.36 µM. The selectivity ratio in series [1] turned out to be 2.6.

Regarding `C=C1C(=O)[C@@]23C(=O)O[C@H]4CCC(C)(C)[C@H]5C(=O)OC[C@@]45[C@@H]2CC[C@@H]1[C@H]3OC(=O)CCCc1ccc(N(CCCl)CCCl)cc1`, the IC50 is 15.6 µM with Bel7402/5-FU; 5.5 µM in the series on PC-3; 49.8 µM with L02; 9.94 µM in the series on HL-60; 3.06 µM in the series on Bel-7402. Also, the selectivity ratio in series [1] was determined as 16.3.

For `O=C(O)CCCc1ccc(N(CCCl)CCCl)cc1` [CHLORAMBUCIL], the IC50 with Bel7402/5-FU, in the series on L02 and in the series with Bel-7402 was above 100 µM each time.

In the series on Bel7402/5-FU, `O=c1[nH]cc(F)c(=O)[nH]1` [FLUOROURACIL] showed a 50% inhibitory concentration (IC50) above 80 µM.
